For orientation: EC50 means the concentration needed to bring the measured effect to its halfway point. Lower therefore signals a more potent agent. The clearance is the volume of plasma or blood freed of the substance per unit of time. As usually defined, the Vd is a proportionality between amount in the body and measured concentration, not a real space. High values mean extensive tissue distribution, low ones confinement near the circulation. In general, AUC refers to the area under the concentration-time curve, a measure of exposure. Read a high AUC as more exposure. By bioavailability is commonly meant dose-corrected exposure relative to a reference, in per cent. A lower bioavailability goes with poor availability. A word on the half-life: it is the time needed for the level to fall by half in the phase considered. As usually defined, the Cmax is the maximum level reached in the sampled fluid or tissue. In general, solubility refers to how much of the substance goes into solution per volume. Low values mean a poorly soluble substance, high ones a readily soluble substance. In general, inhibition refers to the share of the control response that was lost under treatment. As usually defined, the logD is lipophilicity at a set pH, counting ionised and neutral species. A high value points to higher lipophilicity.

Here are results for 29 compounds from ChEMBL document CHEMBL4814043, “Optimization of a urea-containing series of nicotinamide phosphoribosyltransferase (NAMPT) activators” (Bioorg Med Chem Lett, 2021).

The target in data set [1] is T1, Nicotinamide phosphoribosyltransferase (Homo sapiens, UniProt P43490). As to the kind of experiment: Activation of human NAMPT.
Target sequence in this assay (P43490 whole entry): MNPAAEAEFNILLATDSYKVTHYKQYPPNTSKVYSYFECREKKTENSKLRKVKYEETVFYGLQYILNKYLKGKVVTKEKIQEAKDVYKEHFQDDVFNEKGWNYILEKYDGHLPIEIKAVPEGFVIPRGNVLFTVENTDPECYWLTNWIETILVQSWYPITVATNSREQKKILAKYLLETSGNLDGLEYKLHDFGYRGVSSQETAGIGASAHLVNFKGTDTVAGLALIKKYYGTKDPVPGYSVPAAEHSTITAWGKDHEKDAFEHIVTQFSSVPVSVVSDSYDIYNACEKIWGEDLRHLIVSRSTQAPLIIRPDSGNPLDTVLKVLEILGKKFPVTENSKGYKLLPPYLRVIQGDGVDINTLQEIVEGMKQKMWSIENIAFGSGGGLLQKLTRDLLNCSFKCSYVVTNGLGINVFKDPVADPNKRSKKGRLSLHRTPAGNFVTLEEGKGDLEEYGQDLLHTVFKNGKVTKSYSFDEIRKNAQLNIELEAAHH
A short description of data set [2]: Plasma clearance in mouse at 1 mg/kg, iv. In kind it is ADME, organism-based.
Data set [3] is described as follows: Volume of distribution in mouse at 1 mg/kg, iv. The following applies: in vivo. In kind it is ADME, organism-based.
Data set [4] is described as follows: AUC in mouse at 10 mg/kg, po. Details: dose 10 mg/kg. The following applies: in vivo. In kind it is ADME, organism-based.
The nature of data set [5]: Oral bioavailability in mouse at 10 mg/kg. The class given is ADME, organism-based. The following applies: in vivo.
Data set [6] can be described thus: Half life in mouse at 10 mg/kg, po. The class given is ADME, organism-based. The following applies: in vivo.
Data set [7] is described as follows: Cmax in mouse at 10 mg/kg, po. The class given is ADME, organism-based. Also noted: route oral, dose 10 mg/kg. The following applies: in vivo.
A short description of data set [8]: Metabolic stability in mouse liver microsomes assessed as parent compound remaining at 1 uM measured after 30 mins. The class given is ADME, Microsome. The following applies: read-out: Stabilty. The procedure, abridged: (§1)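 Compound at 1 µM incubated with human or mouse microsomes for 30 min; read-out is percent parent remaining.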
(Microsomes from liver hold many membrane-bound enzymes, among them those of drug oxidation.)

Data set [9] is described as follows: Permeability of compound at pH 5 by PAMPA assay. In kind it is ADME. The following applies: read-out: permeability. In general terms: In PAMPA a lipid-coated filter parts donor from acceptor wells.
The nature of data set [10]: Solubility of compound at pH 1.2. In kind it is physicochemical. The following applies: buffer.
In data set [11] the target is T1, Nicotinamide phosphoribosyltransferase. The experiment in a line: Activation of NAMPT in human A549 cells assessed as increase in NAD+ level at 10 uM incubated for 4 hrs by LC-MS/MS analysis. In kind it is cell-based. The following applies: filed as activator. In a few lines:
(§2)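 A549 cells exposed to 10 µM compound or DMSO vehicle for 4 hr, then harvested; NMN and NAD+ quantified by LC-MS/MS and normalized to cell protein; significance vs. vehicle control by P value.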
Target sequence in this assay (P43490 whole entry, looked up): as the sequence (P43490 whole entry) above

Data set [12] in a line: Permeability of compound at pH 7.4 by PAMPA assay. In kind it is ADME. The following applies: read-out: permeability.
A further data set addresses CYP3A4 (Homo sapiens, UniProt P08684). The experiment in a line: Inhibition of CYP3A4 (unknown origin) at 10 uM measured after 10 mins. In kind it is ADME. In a few lines:
(§3)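 Each CYP isoform (1A2, 2C9, 2D6, 3A4) reacted with compound at 10 µM for 10 min; value reported as percent inhibition.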

The target in the next data set is CYP2C9 (Homo sapiens, UniProt P11712). The experiment in a line: Inhibition of CYP2C9 (unknown origin) at 10 uM measured after 10 mins. In kind it is ADME. In a few lines: as §3
Sequence of CYP2C9 (P11712 whole entry): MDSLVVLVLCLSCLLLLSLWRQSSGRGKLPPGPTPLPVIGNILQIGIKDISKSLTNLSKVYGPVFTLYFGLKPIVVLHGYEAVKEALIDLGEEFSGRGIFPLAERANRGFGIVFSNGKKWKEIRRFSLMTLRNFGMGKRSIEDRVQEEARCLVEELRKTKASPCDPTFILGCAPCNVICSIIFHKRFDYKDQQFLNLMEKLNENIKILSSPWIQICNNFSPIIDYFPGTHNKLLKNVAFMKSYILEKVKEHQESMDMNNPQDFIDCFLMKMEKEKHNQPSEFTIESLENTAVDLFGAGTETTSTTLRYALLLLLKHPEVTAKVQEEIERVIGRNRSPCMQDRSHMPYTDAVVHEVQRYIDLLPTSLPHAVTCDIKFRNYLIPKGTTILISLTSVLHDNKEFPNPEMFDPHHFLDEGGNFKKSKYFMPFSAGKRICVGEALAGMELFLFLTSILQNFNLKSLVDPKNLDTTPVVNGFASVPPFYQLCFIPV
Data set [13] addresses T1, Nicotinamide phosphoribosyltransferase. The experiment in a line: Activation of NAMPT in human A549 cells assessed as increase in NMN level at 10 uM incubated for 4 hrs by LC-MS/MS analysis. In kind it is cell-based. The following applies: filed as activator. The procedure, abridged:
as §2
Target sequence in this assay (P43490 whole entry, looked up): as the sequence (P43490 whole entry) above

In the next data set the target is T2, CYP1A2 (Homo sapiens, UniProt P05177).
T2 sequence (P05177 whole entry): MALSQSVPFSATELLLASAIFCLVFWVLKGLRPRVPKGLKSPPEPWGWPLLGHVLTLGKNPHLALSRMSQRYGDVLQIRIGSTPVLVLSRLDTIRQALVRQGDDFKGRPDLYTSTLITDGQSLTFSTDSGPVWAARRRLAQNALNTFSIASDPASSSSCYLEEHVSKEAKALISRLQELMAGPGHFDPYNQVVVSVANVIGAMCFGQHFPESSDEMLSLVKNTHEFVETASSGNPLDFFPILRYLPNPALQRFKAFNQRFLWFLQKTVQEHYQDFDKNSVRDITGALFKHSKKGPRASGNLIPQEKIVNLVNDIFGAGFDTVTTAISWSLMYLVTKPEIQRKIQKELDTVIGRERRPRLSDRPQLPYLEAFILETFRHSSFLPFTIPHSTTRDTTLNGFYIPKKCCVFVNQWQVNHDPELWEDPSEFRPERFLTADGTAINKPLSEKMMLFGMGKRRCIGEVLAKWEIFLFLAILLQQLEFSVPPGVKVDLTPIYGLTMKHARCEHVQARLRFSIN
The experiment in a line: Inhibition of CYP1A2 (unknown origin) at 10 uM measured after 10 mins. In kind it is ADME. The procedure, abridged:
as §3

The target of another data set is CYP2D6 (Homo sapiens, UniProt P10635). As to the kind of experiment: Inhibition of CYP2D6 (unknown origin) at 10 uM measured after 10 mins. The class given is ADME. The procedure, abridged:
as §3

Data set [14] is described as follows: Solubility of compound at pH 6.8. The class given is physicochemical. The following applies: buffer.
Data set [15] can be described thus: 1-Octanol/PBS buffer distribution coefficient, log D of the compound at pH 7.4. In kind it is physicochemical. The procedure, abridged: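 Partitioning measured between 1-octanol and phosphate-buffered saline at pH 7.4.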
A short description of data set [16]: Metabolic stability in human liver microsomes assessed as parent compound remaining at 1 uM measured after 30 mins. The class given is ADME, Microsome. The following applies: read-out: Stabilty. In a few lines:
as §1

≈ marks a conversion by molar mass, not a printed value. Calls of active or inactive are those of the source.

Sequence of CYP3A4 (P08684 whole entry, canonical isoform): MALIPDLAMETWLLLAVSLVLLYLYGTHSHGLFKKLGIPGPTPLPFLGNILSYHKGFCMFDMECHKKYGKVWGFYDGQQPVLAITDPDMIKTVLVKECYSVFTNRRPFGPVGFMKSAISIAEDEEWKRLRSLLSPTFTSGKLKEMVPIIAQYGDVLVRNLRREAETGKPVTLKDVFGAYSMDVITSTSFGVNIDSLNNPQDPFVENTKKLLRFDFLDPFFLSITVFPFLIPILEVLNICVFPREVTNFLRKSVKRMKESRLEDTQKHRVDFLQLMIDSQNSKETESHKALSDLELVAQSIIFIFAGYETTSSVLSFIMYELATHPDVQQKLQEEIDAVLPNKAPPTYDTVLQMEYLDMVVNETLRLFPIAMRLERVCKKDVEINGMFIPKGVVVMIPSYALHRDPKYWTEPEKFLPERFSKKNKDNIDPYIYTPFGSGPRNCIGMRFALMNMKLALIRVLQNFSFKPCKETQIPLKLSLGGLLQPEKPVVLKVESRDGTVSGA
Sequence of CYP2D6 (P10635 whole entry): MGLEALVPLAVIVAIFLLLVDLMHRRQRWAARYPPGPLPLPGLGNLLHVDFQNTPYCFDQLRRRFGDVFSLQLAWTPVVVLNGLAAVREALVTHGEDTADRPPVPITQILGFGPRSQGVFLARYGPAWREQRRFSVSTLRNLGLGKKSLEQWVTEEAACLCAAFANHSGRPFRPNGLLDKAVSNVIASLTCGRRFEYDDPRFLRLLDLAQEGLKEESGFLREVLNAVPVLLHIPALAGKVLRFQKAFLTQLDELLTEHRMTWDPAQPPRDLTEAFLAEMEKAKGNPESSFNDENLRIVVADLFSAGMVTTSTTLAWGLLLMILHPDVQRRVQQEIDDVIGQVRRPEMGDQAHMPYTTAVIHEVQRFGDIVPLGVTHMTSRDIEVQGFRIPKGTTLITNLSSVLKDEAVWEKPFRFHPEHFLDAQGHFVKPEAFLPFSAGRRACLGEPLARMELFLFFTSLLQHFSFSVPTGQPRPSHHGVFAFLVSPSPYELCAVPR

Consider `CCOC(=O)c1ccc(N(C)C(=O)NCc2ccncc2)cc1`, for which the EC50 in data set [1] was over 100000 nM.

The compound `O=C(NCc1cnco1)Nc1ccc(S(=O)(=O)c2cccc(OC(F)(F)F)c2)cc1` yielded a clearance in data set [2] of 4 mL/min/kg. This compound also gave a Vd in [3] of 0.58 L/kg. The AUC in data set [4] was 45200 ng·h/mL. The bioavailability in data set [5] is over 100%. The half-life in data set [6] is 138 min. The compound further returned a Cmax in data set [7] of 15300 ng/mL.

Compound `O=C(NCc1ccncc1)Nc1ccc(S(=O)(=O)N2CCc3ccccc3C2)cc1` had an EC50 in [1] of 142 nM. The compound also came in with a clearance in data set [2] of 20 mL/min/kg. The Vd in data set [3] is 0.6 L/kg. This compound also displayed an exposure (AUC) in data set [4] of 4270 ng·h/mL. In addition, the bioavailability in data set [5] was determined as 47%. Moreover, in data set [6], the half-life was 60 min. The Cmax in data set [7] is 7860 ng/mL.

For the compound `CCOC(=O)c1ccc(CC(=O)NCc2ccncc2)cc1`, the EC50 in data set [1] is over 100000 nM.

With `CCOC(=O)c1ccc(NC(=O)NCc2c[nH]nn2)cc1`, in data set [1], the 50% effective concentration (EC50) is 7750 nM.

`O=C(NCc1ccncc1)Nc1ccc(S(=O)(=O)c2ccc(Cl)cc2)cc1` registered an EC50 in data set [1] of 126 nM.

In [1], `CCOC(=O)c1ccc(N/C(=N\C#N)NCc2ccncc2)cc1` registered a concentration for a half-maximal effect (EC50) of 41400 nM.

In [1], `CCOC(=O)c1ccc(NC(=O)OCc2ccncc2)cc1` displayed an EC50 of 10800 nM.

In turn, `CN(C1CCCC1)S(=O)(=O)c1ccc(NC(=O)NCc2ccncc2)cc1` displayed a half-maximal effective concentration (EC50) in data set [1] of 123 nM.

Consider `O=C(NCc1cn[nH]c1)Nc1ccc(S(=O)(=O)c2ccc(Cl)cc2)cc1`, for which the EC50 in [1] amounted to 23 nM. Also, the results for the remaining at 0.5 h, 1 µM in data set [8] and in [16] were 18% and 87%, respectively. The Papp in data set [9] was under 0.01 ×10⁻⁶ cm/s; in [12] it was 0.04 ×10⁻⁶ cm/s. The same compound came in with a clearance in [2] of 3 mL/min/kg. The solubility in data set [10] was determined as 110 µg/mL (≈ 281 µM); in data set [14], 8.5 µg/mL (≈ 21.7 µM). Besides, the outcome in data set [11] and in [13] was Active. Also, the Vd in data set [3] turned out to be 0.61 L/kg. In data set [4], this compound registered an AUC of 54500 ng·h/mL. Moreover, the inhibition at 10 min, 10 µM turned out to be 0% against CYP3A4, 96% on CYP2C9, 65% on CYP1A2 and 95% against CYP2D6. The compound further registered a bioavailability in data set [5] of 80%. In data set [6], the half-life was 192 min. In data set [15], this compound came in with a logD of 3.1. The Cmax in data set [7] amounted to 9550 ng/mL.

On to `O=C(NCc1ccncc1)Nc1ccc(S(=O)(=O)Nc2ccccc2)cc1`, for which the EC50 in [1] came out at 410 nM.

In the case of `CCOC(=O)c1ccc(NC(=O)NCc2cn[nH]c2)cc1`, the EC50 in [1] stood at 1850 nM.

`O=C(NCc1ccncc1)Nc1ccc(S(=O)(=O)NCc2ccccc2)cc1` had an EC50 in data set [1] of 102 nM.

As to `CN(C)S(=O)(=O)c1ccc(NC(=O)NCc2ccncc2)cc1`, a half-maximal response in data set [1] (EC50) required 3110 nM.

As to `CCOC(=O)c1ccc(NC(=O)CCc2ccncc2)cc1`, the EC50 in [1] stood at 15900 nM.

With `CCOC(=O)c1ccc(NC(=S)NCc2ccncc2)cc1`, in data set [1], a half-maximal effect (EC50) was put at 9770 nM.

Consider `CCOC(=O)c1ccc(NC(=O)N(C)Cc2ccncc2)cc1`, for which, in data set [1], the 50% effective concentration (EC50) is over 100000 nM.

`CCOC(=O)c1ccc(NC(=O)NCc2cc[nH]n2)cc1` yielded a concentration giving a half-maximal response (EC50) in data set [1] of 69000 nM.

In turn, `CCOC(=O)c1ccc(NC(=O)NCc2ccccc2)cc1` yielded an EC50 in data set [1] of 1370 nM.

As for `CCOC(=O)c1ccc(NC(=O)NCc2ccncn2)cc1`, the EC50 in data set [1] amounted to 13600 nM.

The compound `CN(Cc1ccccc1)S(=O)(=O)c1ccc(NC(=O)NCc2ccncc2)cc1` came in with a clearance in [2] of 43 mL/min/kg. In addition, the Vd in data set [3] worked out at 1.37 L/kg. Also, in [4], the AUC is 4510 ng·h/mL. In data set [5], this compound came in with a bioavailability of over 100%. In data set [6], this compound had a half-life of 36 min. For the same compound, the Cmax in data set [7] came out at 4950 ng/mL.

`CCOC(=O)c1ccc(NC(=O)NC(C)c2ccncc2)cc1` (stereo not given) had an EC50 in data set [1] of 2280 nM.

In [1], `CCOC(=O)c1ccc(NC(=O)NCc2ccnnc2)cc1` registered an EC50 of over 100000 nM.

In the case of `O=C(NCc1ccncc1)Nc1ccc(S(=O)(=O)N2CC3CCC(C2)O3)cc1`, the EC50 in data set [1] was 279 nM.

Regarding `O=C(NCc1cn[nH]c1)Nc1ccc(S(=O)(=O)c2ccccc2)cc1`, the EC50 in data set [1] worked out at 28 nM. This compound also registered a clearance in [2] of 8 mL/min/kg. Also, the Vd in data set [3] is 1.12 L/kg. In addition, the AUC in data set [4] is 9340 ng·h/mL. Moreover, the bioavailability in data set [5] was determined as 45%. In data set [6], the half-life was 150 min. For the same compound, in data set [7], the peak level (Cmax) was 2230 ng/mL.

For `O=C(NCc1ccncc1)Nc1ccc(S(=O)(=O)c2ccccc2)cc1`, the response in data set [1] was half-maximal at 85 nM (EC50).

For `O=C(NCc1cnco1)Nc1ccc(S(=O)(=O)c2ccccc2)cc1`, the EC50 in data set [1] is 77 nM.

In data set [1], `CNS(=O)(=O)c1ccc(NC(=O)NCc2ccncc2)cc1` gave an EC50 of 3230 nM.

Turning to `CCOC(=O)c1ccc(NC(=O)NCc2cocn2)cc1`, the response in data set [1] was half-maximal at 27600 nM (EC50).
